The assay has as its target Translocator protein (Rattus norvegicus, UniProt P16257). As to the kind of experiment: Test in vitro, for potential ability to displace [3H]1 from PBR in rat brain cortex. It counts as tissue-based. The method, boiled down:
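Rat cortical membranes homogenized in ice-cold PBS (50 mM, pH 7.4) with 100 mM NaCl, spun at 1000g, then pellet washed three times at 50000g and resuspended in PBS. Assay stopped by GF/B filtration, counted by liquid scintillation. IC50 fitted from six displacer concentrations, triplicate.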

The term IC50 denotes the point on the concentration scale where inhibition reaches its midpoint. A higher IC50 goes with a need for much substance.

Translocator protein, sequence (P16257 whole entry, looked up): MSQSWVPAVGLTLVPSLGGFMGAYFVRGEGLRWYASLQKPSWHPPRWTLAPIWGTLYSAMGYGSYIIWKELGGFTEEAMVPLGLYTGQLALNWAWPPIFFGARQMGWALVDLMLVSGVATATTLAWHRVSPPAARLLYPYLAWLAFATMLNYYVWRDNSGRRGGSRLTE

In turn, `Cc1nc2ccccc2c(-c2ccccc2)c1C(=O)N(C)c1ccccc1` had an IC50 of more than 10000 nM.
Take `CCCN(CCC)C(=O)c1ccccc1CN(CC)Cc1ccccc1`: the IC50 was 8870 nM.
On to `Cc1ccc(CN2Cc3nc4ccccc4c(-c4ccccc4)c3C2=O)cc1`, for which the IC50 was determined as 410 nM. Against the preceding compound, the IC50 is about 22-fold lower.
On to `CCCN(CCC)C(=O)c1c(C)nc2ccccc2c1-c1ccccc1`, for which the IC50 is more than 10000 nM.
For `CCN(CC)C(=O)c1cc(-c2ccccc2)c2ccccc2c1`, the IC50 was determined as 5 nM.
For `CCN(Cc1ccccc1)Cc1ccccc1C(=O)N(CC)CC`, the IC50 came to 8210 nM.
Take `CCN(Cc1ccccc1)Cc1nc2ccccc2c(-c2ccccc2)c1C(=O)NCc1ccccc1`: the IC50 was found to be 2900 nM.
The value for `CCOC(=O)c1c(N(CC)Cc2ccccc2)nc2ccccc2c1-c1ccccc1` was 540 nM; that for `CCN(Cc1ccccc1)Cc1nc2ccccc2c(-c2ccccc2)c1C(=O)N(CC)CC` was 373 nM.
With `CCN(Cc1ccccc1)Cc1cc(-c2ccccc2)c2ccccc2n1`, the IC50 worked out at 3400 nM.
As for `O=C1c2c(nc3ccccc3c2-c2ccccc2)CN1Cc1ccc(Cl)cc1`, the IC50 is 210 nM.
The value for `CCN(Cc1ccccc1)Cc1nc2ccccc2c(-c2ccccc2)c1C(=O)N(C)c1ccccc1` was 1320 nM; that for `CCN(CC)C(=O)c1c(C)nc2ccccc2c1-c1ccccc1` was more than 10000 nM.
`CCN(CC)C(=O)c1cc(-c2ccccc2)c2ccccc2n1` came in with an IC50 of 27 nM. This lies in the double-digit nanomolar range.
The value for `CCCN(CCC)C(=O)c1c(CN(CC)Cc2ccccc2)nc2ccccc2c1-c1ccccc1` was 456 nM; that for `CCCNC(=O)c1c(CN(CC)Cc2ccccc2)nc2ccccc2c1-c1ccccc1` was 872 nM.
Turning to `CCOC(=O)c1c(CN(CC)Cc2ccccc2)nc2ccccc2c1-c1ccccc1`, the IC50 was 700 nM.
The compound `CCOC(=O)c1c(Cl)nc2ccccc2c1-c1ccccc1` had an IC50 of 3700 nM.
The value for `CCOC(=O)c1c(CN2CCc3ccccc3C2)nc2ccccc2c1-c1ccccc1` was 1190 nM; that for `CCN(Cc1ccccc1)Cc1nc2ccccc2c(-c2ccccc2)c1C(=O)N(C)C` was 229 nM; that for `CCN(Cc1ccccc1)Cc1ccccc1C(=O)N(C)c1ccccc1` was more than 10000 nM.
`CCN(Cc1ccccc1)Cc1ccccc1C(=O)N(C)C` showed an IC50 of more than 10000 nM.
In the case of `CCN(Cc1ccccc1)Cc1nc2ccccc2c(-c2ccccc2)c1C(=O)N(C)c1ccc(Cl)cc1` it was 2480 nM.
In turn, `CCN(Cc1ccccc1)Cc1c(C(=O)N(CC)CC)nc2ccccc2c1-c1ccccc1` displayed an IC50 of 4.1 nM.

Source of the values: ChEMBL document CHEMBL1134389, “Mapping and fitting the peripheral benzodiazepine receptor binding site by carboxamide derivatives. Comparison of different approaches to quantitative ligand-receptor interaction modeling” (J Med Chem, 2001).
